Measurements published in ChEMBL document CHEMBL3526015, “Metabolism of the c-Fos/activator protein-1 inhibitor T-5224 by multiple human UDP-glucuronosyltransferase isoforms” (Drug Metab Dispos, 2011).

Tests used:
[1] = target: T1, UDP-glucuronosyltransferase 1A1 (Homo sapiens, UniProt P22309); test: Substrate inhibition of human UGT1A1-mediated T-5224 acyl O-glucuronide formation after 10 to 60 mins in presence of UDP-glucuronic acid by HPLC method; format: ADME
T1 sequence (P22309 whole entry): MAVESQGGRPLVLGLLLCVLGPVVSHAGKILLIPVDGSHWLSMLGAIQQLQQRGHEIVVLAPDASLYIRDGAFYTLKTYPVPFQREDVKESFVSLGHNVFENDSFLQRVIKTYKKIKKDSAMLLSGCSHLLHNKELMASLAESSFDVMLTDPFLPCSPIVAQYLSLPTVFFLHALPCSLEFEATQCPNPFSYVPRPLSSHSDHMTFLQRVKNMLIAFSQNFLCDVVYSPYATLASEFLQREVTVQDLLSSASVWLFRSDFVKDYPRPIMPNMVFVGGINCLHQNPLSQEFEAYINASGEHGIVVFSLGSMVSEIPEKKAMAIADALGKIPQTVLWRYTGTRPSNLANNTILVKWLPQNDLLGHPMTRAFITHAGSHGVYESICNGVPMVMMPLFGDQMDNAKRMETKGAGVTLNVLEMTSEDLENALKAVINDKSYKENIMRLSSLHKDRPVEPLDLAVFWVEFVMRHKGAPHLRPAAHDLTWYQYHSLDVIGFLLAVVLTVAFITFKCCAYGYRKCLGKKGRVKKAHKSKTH
Method in brief: (§1)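 Recombinant human UGT1A1, UGT1A3 or UGT1A8 from baculovirus-infected insect cells (0.1 mg protein/mL) in 50 mM Tris-HCl pH 7.5, 8 mM MgCl2, alamethicin, 2% DMSO. T-5224 at 1–50 μM with 2 mM UDPGA for 60 min at 37°C. HPLC with UV at 290 nm. Triplicates fitted to a substrate-inhibition model. kcat uses UGT content quantified by immunoblot against recombinant UGT1A1/UGT2B4 standards.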

[2] = Drug metabolism in pooled human intestinal microsomes assessed as T-5224 hydroxyl O-glucuronide formation at 10 uM after 10 mins by HPLC method; format: ADME, Intestine, Microsome
Method in brief: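 T-5224 at 10 μM incubated for 10 min at 37°C with UDPGA (2 mM) in pooled liver (0.5 mg protein/mL) or intestinal (0.25 mg protein/mL) microsomes. Buffer was 50 mM Tris-HCl pH 7.5 with 8 mM MgCl2 and alamethicin, after 5 min preincubation. Stopped with acetonitrile; glucuronides quantified by HPLC at 290 nm.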

[3] = Drug metabolism in human intestinal microsomes assessed as T-5224 acyl O-glucuronide formation after 10 to 60 mins by HPLC method; format: ADME, Intestine, Microsome
Method in brief: (§2)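 Pooled liver microsomes (0.5 mg/mL) were incubated 10 min. Pooled intestinal microsomes (0.25 mg/mL) ran 10 min at T-5224 10–50 μM and 20 min at 1–5 μM. Buffer was 50 mM Tris-HCl pH 7.5 with 8 mM MgCl2, alamethicin and 2 mM UDPGA, at 37°C, in triplicate. Glucuronides G2/G3 were read by HPLC at 290 nm and fitted for Vmax/Km.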

Cytochrome P450 2C19 = Cytochrome P450 2C19 (Homo sapiens, UniProt P33261); test: Drug metabolism assessed as human CYP2C19-mediated metabolite formation at 2 uM after 30 mins by HPLC method; format: ADME; details: recombinant enzyme, 0.5 h
Cytochrome P450 2C19, sequence (P33261 whole entry): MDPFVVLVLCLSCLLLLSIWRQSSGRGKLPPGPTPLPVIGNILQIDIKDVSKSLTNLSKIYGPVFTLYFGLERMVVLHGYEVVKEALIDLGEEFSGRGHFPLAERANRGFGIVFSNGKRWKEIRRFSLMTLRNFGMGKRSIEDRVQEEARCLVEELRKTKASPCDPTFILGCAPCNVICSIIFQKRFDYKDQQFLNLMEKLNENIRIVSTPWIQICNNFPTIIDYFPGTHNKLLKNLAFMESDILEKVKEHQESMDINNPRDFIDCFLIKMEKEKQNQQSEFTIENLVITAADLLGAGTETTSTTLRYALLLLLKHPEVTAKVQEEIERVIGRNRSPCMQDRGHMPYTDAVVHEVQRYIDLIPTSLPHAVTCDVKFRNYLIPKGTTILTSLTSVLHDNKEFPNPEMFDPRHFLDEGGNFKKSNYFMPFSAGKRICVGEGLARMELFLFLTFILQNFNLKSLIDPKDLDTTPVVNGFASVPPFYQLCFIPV
Method in brief: (§3)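 Each recombinant human P450 was used at 50 pmol/mL with an NADPH-generating system and 2 μM 14C-T-5224 (0.5% DMSO final). Buffer was 100 mM Tris-HCl pH 7.5, except 100 mM potassium phosphate pH 7.4 for CYP2A6 and CYP2C9*1. Incubation ran 30 min at 37°C and was stopped with acetonitrile/methanol. Radioactive metabolite peaks were detected by C18 HPLC.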

[4] = Drug metabolism assessed as human CYP2D6*1-mediated metabolite formation at 2 uM after 30 mins by HPLC method; format: ADME; details: 0.5 h; method in brief: as §3
[5] = Drug metabolism in human intestinal microsomes assessed as T-5224 hydroxyl O-glucuronide formation after 10 to 60 mins by HPLC method; format: ADME, Intestine, Microsome; method in brief: as §2
[6] = target: T2, UDP-glucuronosyltransferase 1A3 (Homo sapiens, UniProt P35503); test: Drug metabolism assessed as human UGT1A3-mediated T-5224 hydroxyl O-glucuronide formation at 5 to 50 uM after 60 mins in presence of UDP-glucuronic acid by HPLC method; format: ADME; details: recombinant enzyme, 1 h
T2 sequence (P35503 whole entry): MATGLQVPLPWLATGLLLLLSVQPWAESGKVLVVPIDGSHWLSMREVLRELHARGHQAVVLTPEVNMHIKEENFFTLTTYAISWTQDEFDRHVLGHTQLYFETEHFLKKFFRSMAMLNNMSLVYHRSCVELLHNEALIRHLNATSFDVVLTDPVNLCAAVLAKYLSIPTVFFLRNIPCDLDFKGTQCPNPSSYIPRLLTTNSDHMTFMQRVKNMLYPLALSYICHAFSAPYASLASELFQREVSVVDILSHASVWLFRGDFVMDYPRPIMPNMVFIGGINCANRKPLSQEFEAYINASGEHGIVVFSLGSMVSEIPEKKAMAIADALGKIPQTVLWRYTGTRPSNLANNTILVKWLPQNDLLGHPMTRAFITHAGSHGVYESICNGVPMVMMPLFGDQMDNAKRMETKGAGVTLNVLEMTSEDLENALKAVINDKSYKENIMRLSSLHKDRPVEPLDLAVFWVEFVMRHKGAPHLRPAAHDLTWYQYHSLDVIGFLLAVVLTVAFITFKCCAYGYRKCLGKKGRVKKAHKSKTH

Liver microsome [7] = test: Drug metabolism in human liver microsomes assessed as Vmax/Km ratio for T-5224 hydroxyl O-glucuronide formation per mg protein after 10 to 60 mins by HPLC method; format: ADME
Method in brief: (§4)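 Pooled liver (0.5 mg protein/mL) or intestinal (0.25 mg protein/mL) microsomes in 50 mM Tris-HCl pH 7.5, 8 mM MgCl2, alamethicin, 2% DMSO. T-5224 at 1–50 μM, 5 min preincubation at 37°C, started with 2 mM UDPGA. Incubated 10 min, or 20 min for intestinal microsomes at 1–5 μM. Acetonitrile stop, glucuronides by HPLC at 290 nm. Triplicates fitted to a substrate-inhibition model.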

[8] = target: T1, UDP-glucuronosyltransferase 1A1; test: Drug metabolism assessed as human UGT1A1-mediated T-5224 hydroxyl O-glucuronide formation at 5 to 50 uM after 60 mins in presence of UDP-glucuronic acid by HPLC method; format: ADME; details: recombinant enzyme, 1 h
[9] = target: T1, UDP-glucuronosyltransferase 1A1; test: Substrate inhibition of human UGT1A1-mediated T-5224 hydroxyl O-glucuronide formation after 10 to 60 mins in presence of UDP-glucuronic acid by HPLC method; format: ADME; method in brief: as §1
Liver microsome [10] = test: Substrate inhibition of T-5224 acyl O-glucuronide formation in human liver microsomes after 10 to 60 mins by HPLC method; method in brief: as §4
[11] = target: T1, UDP-glucuronosyltransferase 1A1; test: Drug metabolism assessed as human UGT1A1-mediated T-5224 hydroxyl O-glucuronide formation at 10 uM […] in presence of beta-estradiol by HPLC method; format: ADME; details: recombinant enzyme
Method in brief: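 Pooled human liver microsomes or recombinant UGT1A1 were incubated with 10 μM T-5224, 2 mM UDPGA and β-estradiol at 0–500 μM (2% DMSO), in Tris-HCl/MgCl2/alamethicin buffer. Incubation was 10 min (liver microsomes) or 60 min (UGT1A1) at 37°C. G2/G3 were read by HPLC at 290 nm, as mean ± SD, n = 3.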

O=C(O)CCc1cc(C(=O)c2ccc(OC3CCCC3)cc2O)ccc1OCc1ccc2c(O)noc2c1
Ki [1]: 1.54 µM | Drug metabolism [2]: metabolite_detected | Km [3]: 5.88 µM | Drug metabolism (Cytochrome P450 2C19): metabolite_not_detected | Drug metabolism [4]: metabolite_not_detected | Km [5]: 3.06 µM | Drug metabolism [6]: metabolite_detected | Vmax/Km (Liver microsome [7]): 19.5 µL/min | Drug metabolism [8]: metabolite_detected | Ki [9]: 4.67 µM | Ki (Liver microsome [10]): 13.2 µM | Drug metabolism [11]: metabolite_detected
